From ChEMBL document CHEMBL2311246 (Bioorg Med Chem, 2013)
Activity calls are given as the source filed them. The rule behind the calls is not given here.

Assays:
Hepatitis C virus [1] = assay: Antiviral activity against HCV JFH1 infected in human Huh7.5.1 cells assessed as reduction in viral proteins at non-cytotoxic concentration after 72 hrs post compound dose by Western blotting method; type: functional, organism-based; settings: Hepacivirus hominis, Huh-7
LNCaP = assay: Antiproliferative activity against human LNCAP cells after 72 hrs after ATPlite kit assay; type: functional, cell-based
Summary of the method: (§1)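 10,000 cells per well plated, incubated overnight, then exposed to increasing compound concentrations for 72 h. Viability read by ATPlite luminescence. IC50 obtained by linear regression. Prostate lines (DU145, PC-3, LNCaP) are ATCC stocks. LNCaP culture was modified from the earlier method.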

[2] = Antiproliferative activity against human Huh7.5.1 cells after 72 hrs after ATPlite kit assay; type: functional, cell-based; settings: Huh-7, 72 h; summary of the method: as §1
DU-145 = assay: Antiproliferative activity against human DU145 cells after 72 hrs after ATPlite kit assay; type: functional, cell-based; settings: DU-145, 72 h; summary of the method: as §1
PC-3 = assay: Antiproliferative activity against human PC3 cells after 72 hrs after ATPlite kit assay; type: functional, cell-based; settings: PC-3, 72 h; summary of the method: as §1
Hepatitis C virus [3] = assay: Antiviral activity against HCV JFH1 infected in human Huh7.5.1 cells assessed as reduction in viral proteins after 72 hrs post compound dose by Western blotting method; type: functional, organism-based, Hepacivirus hominis; settings: JFH1, Huh-7, 72 h
Cytochrome P450 2C9 = Cytochrome P450 2C9 (Homo sapiens, UniProt P11712); assay: Inhibition of CYP2C9 in pooled human liver microsomes assessed as reduction in enzyme-mediated (S)-warfarin 7-hydroxylation by HPLC/MS-MS method; type: ADME, Microsome
Sequence of Cytochrome P450 2C9 (P11712 whole entry): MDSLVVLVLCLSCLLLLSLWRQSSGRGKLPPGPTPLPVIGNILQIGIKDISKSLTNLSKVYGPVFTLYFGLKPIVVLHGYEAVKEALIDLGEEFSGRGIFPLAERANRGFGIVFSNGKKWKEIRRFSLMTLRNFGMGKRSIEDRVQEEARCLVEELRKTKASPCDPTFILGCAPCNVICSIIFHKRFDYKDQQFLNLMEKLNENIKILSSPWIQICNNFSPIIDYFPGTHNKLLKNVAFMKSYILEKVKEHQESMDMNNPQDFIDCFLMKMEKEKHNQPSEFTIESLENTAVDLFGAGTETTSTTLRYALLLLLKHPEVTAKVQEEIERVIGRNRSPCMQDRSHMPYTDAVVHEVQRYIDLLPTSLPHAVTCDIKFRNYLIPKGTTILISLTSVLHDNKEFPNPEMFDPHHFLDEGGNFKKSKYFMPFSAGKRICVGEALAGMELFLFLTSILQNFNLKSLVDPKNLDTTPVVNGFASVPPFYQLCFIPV
Summary of the method: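 Pooled HLM (0.1 mg/mL microsomal protein) incubated with (S)-warfarin 4 µM and compound at 1, 10 or 100 µM in 100 mM potassium phosphate, pH 7.4. Vehicle controls held 0.75% MeOH (v/v). Sulfaphenazole 1 µM served as positive control. 7-Hydroxywarfarin measured by HPLC/MS-MS. Means ± SD of triplicate incubations; two-way ANOVA with Tukey post hoc test.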

Q: What does the source list for `COc1cc(O)c2c(c1)O[C@H](c1ccc3c(c1)O[C@@H](c1ccc(O)c(OC)c1)[C@H](CO)O3)[C@@H](O)C2=O`?
A: Activity (Hepatitis C virus [1]): Active; IC50 (LNCaP): 20.1 µM; IC50 [2]: 13.3 µM; IC50 (DU-145): 19.3 µM; IC50 (PC-3): 16.9 µM

Q: Which IC50 (Hepatitis C virus [3]) does the source give for `COc1cc([C@@H]2Oc3cc([C@H]4Oc5cc(O)cc(O)c5C(=O)[C@@H]4O)ccc3O[C@H]2CO)ccc1O` [SILYBIN B] here?
A: 40 µM

Q: What about the IC50 (Cytochrome P450 2C9) of the same molecule?
A: 8.2 µM

Q: What about the IC50 (LNCaP) of the same molecule?
A: 69.6 µM

Q: And the IC50 [2]?
A: 56.2 µM

Q: And the IC50 (DU-145)?
A: 61.8 µM

Q: And the IC50 (PC-3)?
A: 60.5 µM

Q: What does the source list for `COc1cc(OC)c2c(c1)O[C@H](c1ccc3c(c1)O[C@@H](c1ccc(OC)c(OC)c1)[C@H](CO)O3)[C@@H](O)C2=O`?
A: Activity (Hepatitis C virus [1]): Active; IC50 (LNCaP): 40.7 µM; IC50 [2]: 25.5 µM; IC50 (DU-145): 46.9 µM; IC50 (PC-3): 36.3 µM

Q: Which results are given for `COC[C@@H]1Oc2ccc([C@H]3Oc4cc(OC)cc(O)c4C(=O)[C@@H]3O)cc2O[C@H]1c1ccc(OC)c(OC)c1`?
A: IC50 (LNCaP): 19.8 µM; IC50 (DU-145): 16.8 µM; IC50 (PC-3): 21.9 µM

Q: With `COC[C@@H]1Oc2ccc([C@H]3Oc4cc(OC)cc(OC)c4C(=O)[C@@H]3O)cc2O[C@H]1c1ccc(OC)c(OC)c1` as the molecule, how does the Activity (Hepatitis C virus [1]) read?
A: Active

Q: What about the “inhibition (INH)” value (Cytochrome P450 2C9; human, microsomes) of the same molecule?
A: Not Active

Q: What about the IC50 (LNCaP) of the same molecule?
A: 30.1 µM

Q: What about the IC50 [2] of the same molecule?
A: 15.6 µM

Q: And the IC50 (DU-145)?
A: 24 µM

Q: And the IC50 (PC-3)?
A: 14.4 µM

Q: What does the source list for `COc1cc(O)c2c(c1)O[C@H](c1ccc3c(c1)O[C@@H](c1ccc(OC)c(OC)c1)[C@H](CO)O3)[C@@H](O)C2=O`?
A: Activity (Hepatitis C virus [1]): Active; IC50 (LNCaP): 11.3 µM; IC50 [2]: 13.5 µM; IC50 (DU-145): 10 µM; IC50 (PC-3): 8.1 µM
